Converted amounts (≈) assume the structure as drawn.
What was measured:
Bacillus subtilis = assay: Antimicrobial activity against Bacillus subtilis ATCC 11774 after 18 to 24 hrs by microbroth dilution method; type: functional
Method in brief: (§1)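 Bacteria were cultured in Mueller Hinton broth in 96-well microtiter plates, and the suspensions were added to MHB containing varying concentrations of test compound. Plates were incubated at 37 °C for 18–24 h, then read visually with a reading mirror and spectrophotometrically at 450 nm. MIC was taken as the lowest concentration giving complete suppression of visible growth.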

Klebsiella pneumoniae = assay: Antimicrobial activity against Klebsiella pneumoniae ATCC 10031 after 18 to 24 hrs by microbroth dilution method; type: functional; method in brief: as §1
Shigella boydii = assay: Antimicrobial activity against Shigella boydii ATCC 9207 after 18 to 24 hrs by microbroth dilution method; type: functional; method in brief: as §1
Proteus mirabilis = assay: Antimicrobial activity against Proteus mirabilis ATCC 7002 after 18 to 24 hrs by microbroth dilution method; type: functional; method in brief: as §1
Streptococcus salivarius = assay: Antimicrobial activity against Streptococcus salivarius ATCC 13419 after 18 to 24 hrs by microbroth dilution method; type: functional; method in brief: as §1
Proteus vulgaris = assay: Antimicrobial activity against Proteus vulgaris ATCC 49132 after 18 to 24 hrs by microbroth dilution method; type: functional; method in brief: as §1
Vibrio parahaemolyticus = assay: Antimicrobial activity against Vibrio parahaemolyticus ATCC 17802 after 18 to 24 hrs by microbroth dilution method; type: functional; method in brief: as §1
Streptococcus mitis = assay: Antimicrobial activity against Streptococcus mitis ATCC 6249 after 18 to 24 hrs by microbroth dilution method; type: functional; method in brief: as §1
Aeromonas hydrophila = assay: Antimicrobial activity against Aeromonas hydrophila ATCC 7966 after 18 to 24 hrs by microbroth dilution method; type: functional; method in brief: as §1
Salmonella paratyphi = assay: Antimicrobial activity against Salmonella paratyphi A ATCC 9150 after 18 to 24 hrs by microbroth dilution method; type: functional, Salmonella enterica subsp. enterica serovar Paratyphi A; details: Salmonella enterica
Method in brief: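 Broth microdilution in 96-well plates; bacteria grown in Mueller Hinton broth with varying concentrations of test compound, incubated at 37 °C for 18–24 h. Plates read visually with a reading mirror and spectrophotometrically at 450 nm. MIC taken as lowest concentration giving complete suppression of visible growth.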

Candida albicans = assay: Antimicrobial activity against Candida albicans ATCC 90028 after 18 to 24 hrs by microbroth dilution method; type: functional
Method in brief: as §1, with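 “Fungal isolates” for “Bacteria”, “cultivated” for “cultured”, “Sabouraud's” for “Mueller Hinton”, “SDB” for “MHB”, “completely suppressing” for “giving complete suppression of”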

Staphylococcus aureus = assay: Antimicrobial activity against Staphylococcus aureus ATCC 11632 after 18 to 24 hrs by microbroth dilution method; type: functional; method in brief: as §1
Cryptococcus neoformans = assay: Antimicrobial activity against Cryptococcus neoformans ATCC 14116 after 18 to 24 hrs by microbroth dilution method; type: functional
Method in brief: as §1, with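 “Fungal isolates” for “Bacteria”, “cultivated” for “cultured”, “Sabouraud's” for “Mueller Hinton”, “SDB” for “MHB”, “completely suppressing” for “giving complete suppression of”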

Vibrio alginolyticus = assay: Antimicrobial activity against Vibrio alginolyticus ATCC 17749 after 18 to 24 hrs by microbroth dilution method; type: functional; method in brief: as §1
Pseudomonas aeruginosa = assay: Antimicrobial activity against Pseudomonas aeruginosa ATCC 10145 after 18 to 24 hrs by microbroth dilution method; type: functional; method in brief: as §1
Streptococcus sanguinis = assay: Antimicrobial activity against Streptococcus sanguinis ATCC 10556 after 18 to 24 hrs by microbroth dilution method; type: functional; method in brief: as §1

SMILES | MIC (Bacillus subtilis) [µg/mL] | MIC (Klebsiella pneumoniae) [µg/mL] | MIC (Shigella boydii) [µg/mL] | MIC (Proteus mirabilis) [µg/mL] | MIC (Streptococcus salivarius) [µg/mL] | MIC (Proteus vulgaris) [µg/mL] | MIC (Vibrio parahaemolyticus) [µg/mL] | MIC (Streptococcus mitis) [µg/mL] | MIC (Aeromonas hydrophila) [µg/mL] | MIC (Salmonella paratyphi) [µg/mL] | MIC (Candida albicans) [µg/mL] | MIC (Staphylococcus aureus) [µg/mL] | MIC (Cryptococcus neoformans) [µg/mL] | MIC (Vibrio alginolyticus) [µg/mL] | MIC (Pseudomonas aeruginosa) [µg/mL] | MIC (Streptococcus sanguinis) [µg/mL]
CCn1cc(C(=O)O)c(=O)c2cc(F)c(N3CCN(c4ccc(F)cc4)CC3)c(F)c21 | 2.5 (≈ 5.79 µM) | 1.5 (≈ 3.48 µM) | 2 (≈ 4.64 µM) | 1.25 (≈ 2.9 µM) | 1.5 (≈ 3.48 µM) | 2.5 (≈ 5.79 µM) | 1.5 (≈ 3.48 µM) | 1.5 (≈ 3.48 µM) |  |  |  |  |  |  |  | 
CCn1cc(C(=O)O)c(=O)c2cc(F)c(N3CCN(c4ccccc4F)CC3)c(F)c21 | 1.25 (≈ 2.9 µM) | 1.5 (≈ 3.48 µM) | 2 (≈ 4.64 µM) | 5 (≈ 11.6 µM) | 1 (≈ 2.32 µM) | 2.5 (≈ 5.79 µM) | 1.5 (≈ 3.48 µM) | 1.5 (≈ 3.48 µM) | 1.5 (≈ 3.48 µM) |  |  |  |  |  |  | 
CCn1cc(C(=O)O)c(=O)c2cc(F)c(N3CCN(c4ccccc4C#N)CC3)c(F)c21 | 1.5 (≈ 3.42 µM) | 1 (≈ 2.28 µM) | 2 (≈ 4.56 µM) | 2.5 (≈ 5.7 µM) | 2.5 (≈ 5.7 µM) | 1 (≈ 2.28 µM) | 1.5 (≈ 3.42 µM) | 1.5 (≈ 3.42 µM) |  | 1.5 (≈ 3.42 µM) |  |  |  |  |  | 
CCn1cc(C(=O)O)c(=O)c2cc(F)c(N3CCN(Cc4ccccc4)CC3)c(F)c21 |  | 1 (≈ 2.34 µM) | 1.5 (≈ 3.51 µM) | 1.5 (≈ 3.51 µM) | 2.5 (≈ 5.85 µM) |  | 1.5 (≈ 3.51 µM) | 1.5 (≈ 3.51 µM) | 1.5 (≈ 3.51 µM) | 1 (≈ 2.34 µM) |  |  |  |  |  | 
CCn1cc(C(=O)O)c(=O)c2cc(F)c(N3CCN(c4ccccc4)CC3)c(F)c21 | 5 (≈ 12.1 µM) | 2 (≈ 4.84 µM) |  | 1.5 (≈ 3.63 µM) | 1 (≈ 2.42 µM) | 1.5 (≈ 3.63 µM) |  | 1.5 (≈ 3.63 µM) |  |  | 413 (≈ 1000 µM) | 1 (≈ 2.42 µM) |  |  |  | 
CCn1cc(C(=O)O)c(=O)c2cc(F)c(N3CCN(c4cccc(Cl)c4Cl)CC3)c(F)c21 | 5 (≈ 10.4 µM) | 1.25 (≈ 2.59 µM) | 1 (≈ 2.07 µM) | 5 (≈ 10.4 µM) | 2.5 (≈ 5.18 µM) | 2.5 (≈ 5.18 µM) | 1.25 (≈ 2.59 µM) | 5 (≈ 10.4 µM) | 0.5 (≈ 1.04 µM) | 5 (≈ 10.4 µM) | 108 (≈ 224 µM) | 1 (≈ 2.07 µM) | 2.17 (≈ 4.5 µM) | 1 (≈ 2.07 µM) |  | 
CCn1cc(C(=O)O)c(=O)c2cc(F)c(N3CCC(NC)CC3)c(F)c21 | 1.25 (≈ 3.42 µM) | 5 (≈ 13.7 µM) | 1 (≈ 2.74 µM) | 1.25 (≈ 3.42 µM) | 2.5 (≈ 6.84 µM) | 1.25 (≈ 3.42 µM) | 0.5 (≈ 1.37 µM) | 2.5 (≈ 6.84 µM) | 2 (≈ 5.47 µM) | 5 (≈ 13.7 µM) |  | 2.5 (≈ 6.84 µM) | 1.82 (≈ 4.98 µM) | 2.5 (≈ 6.84 µM) | 1 (≈ 2.74 µM) | 2 (≈ 5.47 µM)
CCn1cc(C(=O)O)c(=O)c2cc(F)c(N3CCC(C)CC3)c(F)c21 | 5 (≈ 14.3 µM) | 1.5 (≈ 4.28 µM) |  | 2.5 (≈ 7.14 µM) | 2.5 (≈ 7.14 µM) | 1 (≈ 2.85 µM) | 1.5 (≈ 4.28 µM) | 1 (≈ 2.85 µM) |  |  |  |  |  |  |  | 
CCn1cc(C(=O)O)c(=O)c2cc(F)c(N3CCC(N4CCCCC4)CC3)c(F)c21 |  | 2.5 (≈ 5.96 µM) | 1 (≈ 2.38 µM) | 1.25 (≈ 2.98 µM) | 2.5 (≈ 5.96 µM) | 1.25 (≈ 2.98 µM) | 2.5 (≈ 5.96 µM) | 2.5 (≈ 5.96 µM) | 0.5 (≈ 1.19 µM) | 1 (≈ 2.38 µM) |  | 2.5 (≈ 5.96 µM) |  |  |  | 
CCn1cc(C(=O)O)c(=O)c2cc(F)c(N3CCC(CO)CC3)c(F)c21 | 1 (≈ 2.73 µM) | 2.5 (≈ 6.82 µM) | 0.5 (≈ 1.36 µM) | 1.25 (≈ 3.41 µM) | 1.25 (≈ 3.41 µM) | 1.25 (≈ 3.41 µM) | 1.25 (≈ 3.41 µM) | 2.5 (≈ 6.82 µM) | 1 (≈ 2.73 µM) | 5 (≈ 13.6 µM) | 183 (≈ 500 µM) | 1.25 (≈ 3.41 µM) | 4.19 (≈ 11.4 µM) | 1 (≈ 2.73 µM) | 1.5 (≈ 4.09 µM) | 2 (≈ 5.46 µM)
CCn1cc(C(=O)O)c(=O)c2cc(F)c(N3CCC(Br)CC3)c(F)c21 | 2.5 (≈ 6.02 µM) | 5 (≈ 12 µM) | 1 (≈ 2.41 µM) | 5 (≈ 12 µM) | 2.5 (≈ 6.02 µM) | 2.5 (≈ 6.02 µM) | 5 (≈ 12 µM) | 1 (≈ 2.41 µM) | 1.5 (≈ 3.61 µM) |  | 415 (≈ 999 µM) | 5 (≈ 12 µM) | 1.03 (≈ 2.48 µM) |  |  | 
O=C(O)c1cn(C2CC2)c2cc(N3CCNCC3)c(F)cc2c1=O [CIPROFLOXACIN] | 1.5 (≈ 4.53 µM) | 1.5 (≈ 4.53 µM) | 2.5 (≈ 7.54 µM) | 6 (≈ 18.1 µM) | 1.5 (≈ 4.53 µM) | 3 (≈ 9.05 µM) | 8 (≈ 24.1 µM) | 2.5 (≈ 7.54 µM) | 3 (≈ 9.05 µM) | 4 (≈ 12.1 µM) |  | 1 (≈ 3.02 µM) |  | 2 (≈ 6.04 µM) |  | 4 (≈ 12.1 µM)
CCn1cc(C(=O)O)c(=O)c2cc(F)c(N3CCNCC3)cc21 [NORFLOXACIN] |  |  |  |  |  |  |  |  |  |  | 312 (≈ 979 µM) |  | 4.88 (≈ 15.3 µM) |  |  | 

From ChEMBL document CHEMBL1629487, “Synthesis and in vitro antimicrobial evaluation of novel fluoroquinolone derivatives” (2010)
